Assay results pooled from the literature.
Lines come from different studies, so protocols differ.
Cell line: MCF7
Effect on: cell growth or viability

COc1cc2ncnc(N(C)c3ccc4c(c3)/C(=C/c3cccc(Cl)c3)C(=O)N4C)c2cc1OC  IC50 (MTT): 6.53 µM
COc1ccc(-c2cc(-c3c(OC)cccc3OC)c3c(=O)n(C)c(=O)n(C)c3n2)cc1  IC50 (MTT; 48 h): 11.3 µM
O=C(C=Cc1ccc(O)c(O)c1)OCc1ccccc1  IC50 (MTT): 85.2 µM
Cc1nc(Nc2ccc3c(c2)/C(=C/c2ccccc2)C(=O)N3Cc2ccccc2)c2ccccc2n1  IC50 (MTT): 11.6 µM
COc1ccc(-c2cc(-c3cc(OC)ccc3OC)c3c(=O)n(C)c(=O)n(C)c3n2)cc1  IC50 (MTT; 48 h): 19.8 µM
Cc1nc(Nc2ccc3c(c2)/C(=C/c2ccccc2Cl)C(=O)N3)c2ccccc2n1  IC50 (MTT): 6.45 µM
COc1ccc(-c2cc(-c3ccc(OC)cc3)c3c(=O)[nH]c(=O)[nH]c3n2)cc1  IC50 (MTT; 48 h): 8.38 µM
COc1cc2c3c(n(CCCN4CCOCC4)c(=O)c2cc1OC)-c1nc2c(cc1C3=O)OCO2  IC50 (72 h): 0.936 µM
Cc1ccc(-c2cc(-c3ccc(Cl)cc3)c3c(=O)n(C)c(=O)n(C)c3n2)cc1  IC50 (MTT; 48 h): 7.49 µM
Cc1ccccc1NC(=O)C=Cc1ccc(O)c(O)c1  IC50 (MTT): 44.5 µM
CCNCCCn1c2c(c3cc(OC)c(OC)cc3c1=O)C(=O)c1cc3c(nc1-2)OCO3  IC50 (72 h): 0.262 µM
Cc1ccc(-c2cc(-c3c(Cl)cccc3Cl)c3c(=O)n(C)c(=O)n(C)c3n2)cc1  IC50 (MTT; 48 h): 6.41 µM
Nc1ccccc1OC(=O)C=Cc1ccc(O)c(O)c1  IC50 (MTT): 22.3 µM
O=C(CCn1c(=O)ccc2ccccc21)N1CCOCC1  IC50 (MTT; 48 h): 9.77 µM
COc1cc2ncnc(N(C)c3ccc4c(c3)/C(=C/c3ccccc3)C(=O)N4C)c2cc1OC (mixture of isomers)  IC50 (MTT): 9.38 µM
COc1cc2c3c(n(CCCn4ccnc4)c(=O)c2cc1OC)-c1nc2c(cc1C3=O)OCO2  IC50 (72 h): 0.372 µM
Cc1nc(NC(=O)N2CCC[C@H]2C(N)=O)sc1-c1ccnc(C(C)(C)C(F)(F)F)c1  IC50 (MTT): 1.89 µM
C=CC(=O)Nc1cc(Nc2nccc(-c3cn(C)c4ccccc34)n2)c(OC)cc1N(C)CCN(C)C  IC50 (MTS; 72 h): 8.34 µM
Cc1nc(Nc2ccc3c(c2)/C(=C/c2ccccc2C)C(=O)N3)c2ccccc2n1  IC50 (MTT): > 50 µM
COc1ccc(-c2cc(-c3ccccc3Cl)c3c(=O)n(C)c(=O)n(C)c3n2)cc1  IC50 (MTT; 48 h): 21.5 µM
